Measurements published in ChEMBL document CHEMBL3862014, “Synthesis and anti-inflammatory activity of paeonol analogues in the murine model of complete Freund's adjuvant induced arthritis” (Bioorg Med Chem Lett, 2016).
Calls of active or inactive are those of the source. The rule behind the calls is not given here.

What was measured:
[1] = Antioxidant activity assessed as ABTS radical scavenging activity after 6 mins by spectrophotometric analysis; type: functional
Summary of the method: (§1)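 In vitro radical scavenging was reported as IC50 (mM) alongside a positive control. Data are mean ± s, n = 6, with experiments run in triplicate.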

[2] = Antioxidant activity assessed as hydroxyl radical scavenging activity measured 10 mins after H2O2 addition by pyronin B dye based assay; type: functional; summary of the method: as §1
[3] = Antioxidant activity assessed as DPPH radical scavenging activity incubated for 30 mins in dark; type: functional; summary of the method: as §1
[4] = Antioxidant activity assessed as superoxide radical scavenging activity measured every 30 secs for 6 mins in presence of superoxide generator pyrogallol; type: functional; summary of the method: as §1
[5] = Solubility of the compound in water; type: physicochemical; details: buffer
[6] = test system: Mus musculus; test: Antioxidant activity in Kunming mouse CFA-induced arthritis model assessed as superoxide dismutase activity in serum at 25 mg/kg/day, po for 1 week administered on day 8 post CFA induction by ELISA (reference value: 66.7 +/- 0.9 U/ml); type: functional
[7] = test system: Mus musculus; test: Antiinflammatory activity in Kunming mouse CFA-induced arthritis model assessed as COX-2 level in serum at 25 mg/kg/day, po for 1 week administered on day 8 post CFA induction by ELISA (reference value: 85.3 +/- 0.1 ng/L); type: functional
[8] = test system: Mus musculus; test: Antiinflammatory activity in Kunming mouse CFA-induced arthritis model assessed as COX-2 level in serum at 100 mg/kg/day, po for 1 week administered on day 8 post CFA induction by ELISA (reference value: 85.3 +/- 0.1 ng/L); type: functional
[9] = test system: Mus musculus; test: Antioxidant activity in Kunming mouse CFA-induced arthritis model assessed as malondialdehyde level in serum at 100 mg/kg/day, po for 1 week administered on day 8 post CFA induction by ELISA (reference value: 15.5 +/- 1.1 nmol/ml); type: functional
[10] = test system: Mus musculus; test: Antioxidant activity in Kunming mouse CFA-induced arthritis model assessed as total antioxidant capacity in serum at 100 mg/kg/day, po for 1 week administered on day 8 post CFA induction by ELISA (reference value: 2.9 +/- 0.5 U/ml); type: functional
[11] = test system: Mus musculus; test: Antioxidant activity in Kunming mouse CFA-induced arthritis model assessed as malondialdehyde level in serum at 25 mg/kg/day, po for 1 week administered on day 8 post CFA induction by ELISA (reference value: 15.5 +/- 1.1 nmol/ml); type: functional
[12] = test system: Mus musculus; test: Antioxidant activity in Kunming mouse CFA-induced arthritis model assessed as superoxide dismutase activity in serum at 100 mg/kg/day, po for 1 week administered on day 8 post CFA induction by ELISA (reference value: 66.7 +/- 0.9 U/ml); type: functional
[13] = test system: Mus musculus; test: Antioxidant activity in Kunming mouse CFA-induced arthritis model assessed as total antioxidant capacity in serum at 25 mg/kg/day, po for 1 week administered on day 8 post CFA induction by ELISA (reference value: 2.9 +/- 0.5 U/ml); type: functional
[14] = test system: Mus musculus; test: Antiinflammatory activity in Kunming mouse CFA-induced arthritis model assessed as inhibition of paw swelling at 100 mg/kg/day, po for 1 week administered on day 8 post CFA induction measured every 2 days during compound dosing; type: functional
Summary of the method: (§2)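 Dosing began seven days after the model was established, at 100 mg·kg⁻¹·d⁻¹ (high) or 25 mg·kg⁻¹·d⁻¹ (low). Inhibition of paw swelling was expressed in %, with celecoxib as reference group.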

[15] = test system: Mus musculus; test: Antiinflammatory activity in Kunming mouse CFA-induced arthritis model assessed as inhibition of paw swelling at 25 mg/kg/day, po for 1 week administered on day 8 post CFA induction measured every 2 days during compound dosing; type: functional, organism-based; summary of the method: as §2
[16] = test system: Mus musculus; test: Antiinflammatory activity in Kunming mouse CFA-induced arthritis model assessed as PGE2 level in serum at 25 mg/kg/day, po for 1 week administered on day 8 post CFA induction by ELISA (reference value: 207 +/- 2.1 ng/L); type: functional
[17] = test system: Mus musculus; test: Antiinflammatory activity in Kunming mouse CFA-induced arthritis model assessed as PGE2 level in serum at 100 mg/kg/day, po for 1 week administered on day 8 post CFA induction by ELISA (reference value: 207 +/- 2.1 ng/L); type: functional
[18] = test system: Mus musculus; test: Antiinflammatory activity in Kunming mouse CFA-induced arthritis model assessed as inhibition of paw swelling at 100 mg/kg/day, po for 1 week administered on day 8 post CFA induction measured after day 3 during compound dosing; type: functional, organism-based; summary of the method: as §2
[19] = test system: Mus musculus; test: Antiinflammatory activity in Kunming mouse CFA-induced arthritis model assessed as PGE2 level in serum at 30 mg/kg/day, po for 1 week administered on day 8 post CFA induction by ELISA (reference value: 207 +/- 2.1 ng/L); type: functional
[20] = test system: Mus musculus; test: Antiinflammatory activity in Kunming mouse CFA-induced arthritis model assessed as COX-2 level in serum at 30 mg/kg/day, po for 1 week administered on day 8 post CFA induction by ELISA (reference value: 85.3 +/- 0.1 ng/L); type: functional
[21] = test system: Mus musculus; test: Antioxidant activity in Kunming mouse CFA-induced arthritis model assessed as malondialdehyde level in serum at 30 mg/kg/day, po for 1 week administered on day 8 post CFA induction by ELISA (reference value: 15.5 +/- 1.1 nmol/ml); type: functional
[22] = test system: Mus musculus; test: Antioxidant activity in Kunming mouse CFA-induced arthritis model assessed as total antioxidant capacity in serum at 30 mg/kg/day, po for 1 week administered on day 8 post CFA induction by ELISA (reference value: 2.9 +/- 0.5 U/ml); type: functional
[23] = test system: Mus musculus; test: Antioxidant activity in Kunming mouse CFA-induced arthritis model assessed as superoxide dismutase activity in serum at 30 mg/kg/day, po for 1 week administered on day 8 post CFA induction by ELISA (reference value: 66.7 +/- 0.9 U/ml); type: functional
[24] = test system: Mus musculus; test: Antiinflammatory activity in Kunming mouse CFA-induced arthritis model assessed as inhibition of paw swelling at 30 mg/kg/day, po for 1 week administered on day 8 post CFA induction measured every 2 days during compound dosing; type: functional, organism-based

| Structure (SMILES) | IC50 [1] [mM] | IC50 [2] [mM] | IC50 [3] [mM] | IC50 [4] [mM] | further results |
| --- | --- | --- | --- | --- | --- |
| CCOc1cc(OC)ccc1C(C)=O | 37.7 | 35.3 | 39.6 | 6.6 | solubility [5]: Soluble |
| CCCCCCOc1cc(OC)ccc1C(C)=O | 42.1 | 84.4 | 42.6 | 18 |  |
| CCCCCCCCCCCCOc1cc(OC)ccc1C(C)=O | 40.7 | 65.6 | 37.4 | 28.5 |  |
| CCCCCCCCCCOc1cc(OC)ccc1C(C)=O | 41.7 | 57.4 | 40.1 | 26.6 |  |
| Cc1ccc(-c2cc(C(F)(F)F)nn2-c2ccc(S(N)(=O)=O)cc2)cc1 [CELECOXIB] |  |  |  |  | Activity [19]: 135.3 ng/L; Activity [20]: 61.6 ng/L; Activity [21]: 7.3 nmol/mL; Activity [22]: 6.3 U/ml; Activity [23]: 78 U/ml; inhibition [24]: Active |
| CCCCCCCCOc1cc(OC)ccc1C(C)=O | 38.3 | 69.4 | 40 | 21.2 |  |
| CCCCCCCCCCCCCCOc1cc(OC)ccc1C(C)=O | 38 | 57 | 43.6 | 35.9 |  |
| CCCCOc1cc(OC)ccc1C(C)=O | 36.3 | 57.2 | 43.3 | 15.6 |  |

More lines, main results first:

| IC50 [1] [mM] | IC50 [2] [mM] | IC50 [3] [mM] | IC50 [4] [mM] | Structure (SMILES) | further results |
| --- | --- | --- | --- | --- | --- |
| 8.7 | 13.2 | 16.1 | 6.8 | CCCCCCCCCCCCCCOc1cc(OC)c(Br)cc1C(C)=O |  |
| 4.6 | 0.1 | 6.5 | 1.8 | CCCCCCCCCCCCCCCCOc1cc(OC)c(Br)cc1C(C)=O | Activity [6]: 73.9 U/ml; Activity [7]: 63.9 ng/L; Activity [8]: 64.7 ng/L; Activity [9]: 5.8 nmol/mL; Activity [10]: 11.6 U/ml; Activity [11]: 7.5 nmol/mL; Activity [12]: 76.2 U/ml; Activity [13]: 6.5 U/ml; inhibition in vivo at 100 mg/kg/day [14]: 45%; inhibition [15]: Active; Activity [16]: 189.3 ng/L; Activity [17]: 150.1 ng/L |
| 35.7 | 53.1 | 42.4 | 34 | CCCCCCOc1cc(OC)c(Br)cc1C(C)=O |  |
| 36.3 | 61.5 | 39.4 | 39.4 | CCCCCCCCCCCCCCCCOc1cc(OC)ccc1C(C)=O | inhibition [18]: Active; Activity [6]: 72.1 U/ml; Activity [7]: 65.2 ng/L; Activity [8]: 64.4 ng/L; Activity [9]: 8.8 nmol/mL; Activity [10]: 16.9 U/ml; Activity [11]: 9.7 nmol/mL; Activity [12]: 80.7 U/ml; Activity [13]: 11.1 U/ml; inhibition in vivo at 100 mg/kg/day [14]: 65%; inhibition [15]: Active; Activity [16]: 182.2 ng/L; Activity [17]: 159.4 ng/L |
| 32 | 38.1 | 39 | 30.9 | CCCCCCCCOc1cc(OC)c(Br)cc1C(C)=O |  |
| 34.1 | 56.9 | 42.3 | 38.2 | CCCCOc1cc(OC)c(Br)cc1C(C)=O |  |
| 34.7 | 29.7 | 35.1 | 15 | CCCCCCCCCCOc1cc(OC)c(Br)cc1C(C)=O |  |
| 36 | 57.7 | 46.8 | 37.9 | CCOc1cc(OC)c(Br)cc1C(C)=O | solubility [5]: Soluble |
| 16 | 0.2 | 42.8 | 5.8 | COc1ccc(C(C)=O)c(O)c1 [PAEONOL] | Activity [6]: 62.5 U/ml; Activity [7]: 66.2 ng/L; Activity [8]: 61.1 ng/L; Activity [9]: 7.9 nmol/mL; Activity [10]: 4.1 U/ml; Activity [11]: 8.9 nmol/mL; Activity [12]: 68.1 U/ml; Activity [13]: 4.6 U/ml; inhibition [14]: Active; inhibition [15]: Active; Activity [16]: 155.5 ng/L; Activity [17]: 137.1 ng/L; solubility [5]: Soluble |
| 32.7 | 23.1 | 29.5 | 10.6 | CCCCCCCCCCCCOc1cc(OC)c(Br)cc1C(C)=O |  |
| 0.3 | 0.2 | 0.2 | 0.6 | Cc1c(C)c2c(c(C)c1O)CCC(C)(C(=O)O)O2 (centres undefined) [TROLOX] |  |
| 31.4 | 3 | 41.8 | 15.6 | COc1cc(O)c(C(C)=O)cc1Br | Activity [6]: 76.3 U/ml; Activity [7]: 65.4 ng/L; Activity [8]: 57.6 ng/L; Activity [9]: 6.4 nmol/mL; Activity [10]: 6 U/ml; Activity [11]: 9.9 nmol/mL; Activity [12]: 78.1 U/ml; Activity [13]: 3.8 U/ml; inhibition [14]: Active; inhibition [15]: Active; Activity [16]: 179.5 ng/L; Activity [17]: 142.3 ng/L |
